Laboratory results as given in ChEMBL document CHEMBL5233289, “Synthesis of Quinoline and Dihydroquinoline Embelin Derivatives as Cardioprotective Agents” (J Nat Prod, 2023).
Calls of active or inactive are those of the source. No cut-off for these calls is given here.

Assays:
MCF7 = assay: Antagonizing activity against doxorubicin-induced antitumor activity in human MCF7 cells assessed as cell viability at 20 uM incubated for 24 hrs in presence of doxorubicin by MTT assay; assay type: toxicity, cell-based; conditions: mcf7, 24 h
How it was run: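 MCF-7 human breast cancer cells in DMEM with 10% FBS, 37 °C, 5% CO2. They were co-treated with compound (20 μM) plus DOX (1 μM) for 24 h. Viability was read by MTT: 1 h at 37 °C, formazan in DMSO, A540. Mean ± SD, n = 3.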

H9c2 [1] = assay: Cardioprotective activity against rat H9c2 cells assessed as reduction in doxorubicin-induced cardiotoxicity by measuring cell viability at 20 uM incubated for 24 hrs in presence of doxorubicin by MTT assay; assay type: functional
How it was run: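 H9c2 rat cardiomyocytes in DMEM with 10% FBS, seeded for 24 h, then co-treated with compound (20 μM) and DOX (1 μM) for 24 h. MTT added for 1 h at 37 °C, formazan dissolved in DMSO, absorbance read at 540 nm. DOX alone served as positive control. Mean ± SD, n = 3.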

H9c2 [2] = assay: Antioxidant activity against rat H9c2 cells assessed as reduction in doxorubicin-induced oxidative stress by measuring reduction in intracellular ROS level at 1 mM incubated for 24 hrs by DCFH-DA staining based fluorometric analysis
[3] = target: Mitogen-activated protein kinase 1 and 3 (ERK2 and ERK1) (Rattus norvegicus) (UniProt P63086+P21708); assay: Inhibition of doxorubicin-induced ERK1/2 activation in rat H9c2 cells assessed as reduction in ERK1/2 phosphorylation at 20 uM in presence of doxorubicin by immunoblot analysis; assay type: cell-based
Chain of Mitogen-activated protein kinase 1 and 3 (ERK2 and ERK1) (Rattus norvegicus) (P21708 whole entry, looked up): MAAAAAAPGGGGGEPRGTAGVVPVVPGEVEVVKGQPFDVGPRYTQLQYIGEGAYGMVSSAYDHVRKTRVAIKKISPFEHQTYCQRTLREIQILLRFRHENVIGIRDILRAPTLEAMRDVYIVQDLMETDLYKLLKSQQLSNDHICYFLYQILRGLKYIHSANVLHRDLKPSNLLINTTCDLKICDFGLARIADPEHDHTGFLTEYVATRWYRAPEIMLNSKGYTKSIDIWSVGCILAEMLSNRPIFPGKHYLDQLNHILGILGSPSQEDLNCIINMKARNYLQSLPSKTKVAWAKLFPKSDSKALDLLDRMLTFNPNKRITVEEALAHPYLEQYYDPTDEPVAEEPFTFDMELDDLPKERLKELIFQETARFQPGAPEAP
Chain of Mitogen-activated protein kinase 1 and 3 (ERK2 and ERK1) (Rattus norvegicus) (P63086 whole entry, looked up): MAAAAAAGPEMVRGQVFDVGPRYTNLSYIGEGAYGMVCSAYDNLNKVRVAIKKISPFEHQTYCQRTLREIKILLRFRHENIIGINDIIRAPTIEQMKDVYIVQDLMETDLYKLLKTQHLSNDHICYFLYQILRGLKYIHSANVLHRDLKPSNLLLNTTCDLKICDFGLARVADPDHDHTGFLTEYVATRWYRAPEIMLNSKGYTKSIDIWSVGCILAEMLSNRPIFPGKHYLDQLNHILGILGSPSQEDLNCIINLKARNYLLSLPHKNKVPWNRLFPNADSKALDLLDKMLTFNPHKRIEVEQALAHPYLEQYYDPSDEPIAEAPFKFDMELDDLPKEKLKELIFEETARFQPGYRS
How it was run: (§1)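 H9c2 cell lysates after DOX (1 μM) alone or with derivative (20 μM) were run on SDS-PAGE and transferred to PVDF. Blots were probed for pAkt, Akt, pERK1/2, ERK1/2, Bax and Bcl-2, with β-actin as loading control. Detection used HRP secondary (2 h) and ECL, with densitometric quantification. Mean ± SD, n = 3.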

H9c2 [4] = assay: Cardioprotective activity against doxorubicin-treated rat H9c2 cells assessed as decrease in Bax protein expression at 20 uM in presence of doxorubicin by immunoblot analysis; assay type: functional, cell-based; how it was run: as §1
H9c2 [5] = assay: Induction of oxidative stress in rat H9c2 cells assessed as increase in intracellular ROS level at 20 uM incubated for 24 hrs by DCFH-DA staining based fluorometric analysis; assay type: toxicity, cell-based; conditions: h9c2, 24 h
How it was run: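 Intracellular ROS in H9c2 cells. Cells were treated with compound (20 μM) alone or with DOX (1 μM) over 24 h, with NAC (1 mM) as ROS inhibitor. They were then loaded with 10 μM DCFH-DA for 30 min at 37 °C in the dark. Fluorescence was read at 485/550 nm. Mean ± SD, n = 3.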

H9c2 [6] = assay: Antioxidant activity against rat H9c2 cells assessed as reduction in doxorubicin-induced oxidative stress by measuring reduction in intracellular ROS level at 20 uM incubated for 24 hrs by DCFH-DA staining based fluorometric analysis
H9c2 [7] = assay: Cardioprotective activity against doxorubicin-treated rat H9c2 cells assessed as increase in Bcl2 protein expression at 20 uM in presence of doxorubicin by immunoblot analysis; assay type: functional, cell-based; how it was run: as §1
H9c2 [8] = assay: Activation of Akt in rat H9c2 cells assessed as increase in Akt phosphorylation at 20 uM in presence of doxorubicin by immunoblot analysis; assay type: cell-based; conditions: filed as activator; how it was run: as §1
[9] = Cytotoxicity against rat H9c2 cells assessed as cell viability at 20 uM incubated for 24 hrs by MTT assay (reference value: 100%); assay type: toxicity, cell-based; conditions: read-out: Activity
How it was run: (§2)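 J774A.1 murine macrophages or H9c2 rat cardiomyocytes, grown in DMEM with 10% FBS and 1% pen/strep, were seeded for 24 h and then incubated with compound alone for 24 h. MTT reagent was added for 1 h at 37 °C, formazan dissolved in DMSO, absorbance at 540 nm. Results relative to untreated cells, mean ± SD, n = 3.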

[10] = Cytotoxicity against mouse J774.A1 cells assessed as cell viability at 10 uM incubated for 24 hrs by MTT assay (reference value: 100%); assay type: toxicity, cell-based; conditions: read-out: Activity; how it was run: as §2
[11] = Cytotoxicity against rat H9c2 cells assessed as cell viability at 10 uM incubated for 24 hrs by MTT assay (reference value: 100%); assay type: toxicity, cell-based; conditions: read-out: Activity; how it was run: as §2
[12] = Cytotoxicity against mouse J774.A1 cells assessed as cell viability at 20 uM incubated for 24 hrs by MTT assay (reference value: 100%); assay type: toxicity, cell-based; conditions: read-out: Activity; how it was run: as §2

SMILES	Activity (MCF7)	Activity (H9c2 [1])	Activity (H9c2 [2])	inhibition [3]	Activity (H9c2 [4])	Activity (H9c2 [5])	Activity (H9c2 [6])	Activity (H9c2 [7])	Activity (H9c2 [8])	viability at 24 h, 20 µM [9]	viability at 24 h, 10 µM [10]	viability at 24 h, 10 µM [11]	viability at 24 h, 20 µM [12]
CCCCCCCCCCCC1=C(O)C(=O)c2c(nc3ccccc3c2-c2ccc(F)cc2)C1=O	Toxic	81.4%											
CC(=O)N[C@@H](CS)C(=O)O			Active										
CCCCCCCCCCCC1=C(O)C(=O)c2c(nc3ccccc3c2-c2ccc(Br)cc2)C1=O	Non-Toxic	83.4%		Active	Active	Non-Toxic	Active	Active	Active				
CCCCCCCCCCCC1=C(O)C(=O)c2c(nc3ccc(OC)cc3c2-c2ccc([N+](=O)[O-])cc2)C1=O	Non-Toxic	84.3%		Active	Active	Non-Toxic	Active	Active	Active	94.4%	81.9%	99.2%	76.3%
CCCCCCCCCCCC1=C(O)C(=O)c2c(nc3ccc(Br)cc3c2-c2ccc([N+](=O)[O-])cc2)C1=O	Non-Toxic	91.2%		Active	Active	Non-Toxic	Active	Active	Active				
CCCCCCCCCCCC1=C(O)C(=O)C2=C(Nc3ccccc3C2c2ccc(C)c(C)c2)C1=O (stereo not given)	Non-Toxic			Active	Active	Non-Toxic	Active	Active	Active				
CCCCCCCCCCCC1=C(O)C(=O)c2c(nc3ccccc3c2-c2ccc([N+](=O)[O-])cc2)C1=O	Non-Toxic			Active	Active	Non-Toxic	Active	Active	Active				
